Reference: ChEMBL document CHEMBL4024768, “Discovery and Optimization of Thiazolidinyl and Pyrrolidinyl Derivatives as Inhaled PDE4 Inhibitors for Respiratory Diseases” (J Med Chem, 2017)

What was measured:
[1] = Drug level in human hepatocytes treated with 3, 5-Dichloro-4-((S)-2-(3-(cyclopropylmethoxy)-4-(difluoromethoxy)phenyl)-2-((S)-3-(3-(dimethylcarbamoyl)-phenylsulfonyl)thiazolidine-2-carbonyloxy)ethyl)pyridine 1-Oxide at 10 uM after 60 mins by LC-MS/MS analysis; assay type: ADME, cell-based, Hepatocyte; conditions: 1 h
In short: (§1)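 Pooled mixed-sex cryopreserved human hepatocytes (1 million cells/mL) in Leibovitz L-15 at 37 °C, compound at 10 μM in duplicate. Sampled at 0 and 60 min. Protein-free supernatant evaporated under nitrogen, reconstituted in mobile phase and analysed by LC−MS/MS. Cell-free medium incubation for 60 min as control.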

[2] = Drug level in human hepatocytes treated with 3, 5 -Dichloro-4-( (S)-2-(3 -(cyclopropylmethoxy)-4-(difluoromethoxy)phenyl)-2-(((S)-1-((3- (dimethylcarbamoyl)-phenyl)sulfonyl)pyrrolidine-2-carbonyl)oxy)ethyl)pyridine 1-Oxide at 10 uM after 60 mins by LC-MS/MS analysis; assay type: ADME, cell-based, Hepatocyte; conditions: 1 h; in short: as §1
[3] = Inhibition of PDE4 in human PBMC assessed as reduction in LPS-induced TNFalpha release after 18 hrs by quantitative ELISA
[4] = Inhibition of PDE4 in human U937 cell lysates assessed as residual cAMP after 2.5 mins by LANCE assay

Row | Drug metabolism [1] | Drug metabolism [2] | IC50 [3] [nM] | IC50 [4] [nM] | SMILES
1 | Metabolite_Detected | Metabolite_Detected | 480 |  | [O-][n+]1cc(Cl)c(C[C@H](O)c2ccc(OC(F)F)c(OCC3CC3)c2)c(Cl)c1
2 | Metabolite_Detected |  | 1.95 | 0.183 to 1.95 | CN(C)C(=O)c1cccc(S(=O)(=O)N2CCS[C@H]2C(=O)O[C@@H](Cc2c(Cl)c[n+]([O-])cc2Cl)c2ccc(OC(F)F)c(O)c2)c1 (relative stereo)
3 |  | Metabolite_Detected | > 1000 |  | CN(C)C(=O)c1cccc(S(=O)(=O)N2CCC[C@H]2C(=O)O)c1
